In ChEMBL document CHEMBL4689842, “EUbOPEN Chemogenomics Library wave 1” (2021):

Columns and labels:
Type in all cases: toxicity, cell-based
[1] = system: U2OS; assay: Multiplex assay against U2OS; details: human
Method in brief: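 Phenotypes for tubulin, mitochondrial mass and membrane permeability are expressed as per cents of healthy-nucleus cells. Cells were stained live at seeding with Hoechst33342, BioTracker Green Microtubule Cytoskeleton Dye, MitoTracker Red and Annexin V Alexa Fluor 680, then imaged after compound addition on a CQ1 microscope at 37°C and 5% CO2. Machine-learning gating in CellPathfinder separated Hoechst high-intensity objects from normal cells, divided normal cells by nuclear state (healthy, pyknosed, fragmented) and divided pyknosed cells into mitotic or apoptotic.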

[2] = system: HEK-293T; assay: Incucyte cell viability with HEK293T; details: human, 10 µM, compound concentration 10 uM; further: filed as whole numbers so only -1 and 0 and 1 occur
[3] = system: U2OS; assay: Incucyte cell viability with U2OS; details: human, 10 µM, compound concentration 10 uM; further: filed as whole numbers so only -1 and 0 and 1 occur
[4] = 12 h, 1 µM, compound concentration 1 uM, replicate 1
[5] = 12 h, 1 µM, compound concentration 1 uM, replicate 2
[6] = 12 h, 10 µM, compound concentration 10 uM, replicate 1
[7] = 12 h, 10 µM, compound concentration 10 uM, replicate 2
[8] = 24 h, 1 µM, compound concentration 1 uM, replicate 1
[9] = 24 h, 1 µM, compound concentration 1 uM, replicate 2
[10] = 24 h, 10 µM, compound concentration 10 uM, replicate 1
[11] = 24 h, 10 µM, compound concentration 10 uM, replicate 2
[12] = 6 h, replicate number 1, timepoint 6 hours
[13] = 12 h, replicate number 1, timepoint 12 hours
[14] = 18 h, replicate number 1, timepoint 18 hours
[15] = 24 h, replicate number 1, timepoint 24 hours

Structure (SMILES): CNC(=O)c1cc(Oc2ccc(NC(=O)Nc3cc(C(C)(C)C)nn3-c3ccc4ncccc4c3)c(F)c2)ccn1 [REBASTINIB]
- Population Apoptotic (%) [1, 4]: 46%
- Population Fragmented Nuclei (%) [1, 4]: 3%
- Population Healthy Nuclei (%) [1, 4]: 88%
- Population Hoechst High Intensity Objects (%) [1, 4]: 3%
- Population Membrane Permeable-Phenotype (%) [1, 4]: 16%
- Population Mitochondria Different-Phenotype (%) [1, 4]: 15%
- Population Mitotic Cells (%) [1, 4]: 53%
- Population Normal (%) [1, 4]: 96%
- Population Pyknosed Nuclei (%) [1, 4]: 7%
- Population Tubulin-Different-Phenotype (%) [1, 4]: 13%
- Total Cell Count [1, 4]: 164
- Population Apoptotic (%) [1, 5]: 0%
- Population Fragmented Nuclei (%) [1, 5]: 10%
- Population Healthy Nuclei (%) [1, 5]: 87%
- Population Hoechst High Intensity Objects (%) [1, 5]: 7%
- Population Membrane Permeable-Phenotype (%) [1, 5]: 17%
- Population Mitochondria Different-Phenotype (%) [1, 5]: 31%
- Population Mitotic Cells (%) [1, 5]: 100%
- Population Normal (%) [1, 5]: 92%
- Population Pyknosed Nuclei (%) [1, 5]: 1%
- Population Tubulin-Different-Phenotype (%) [1, 5]: 35%
- Total Cell Count [1, 5]: 113
- Population Apoptotic (%) [1, 6]: 50%
- Population Fragmented Nuclei (%) [1, 6]: 16%
- Population Healthy Nuclei (%) [1, 6]: 63%
- Population Hoechst High Intensity Objects (%) [1, 6]: 6%
- Population Membrane Permeable-Phenotype (%) [1, 6]: 30%
- Population Mitochondria Different-Phenotype (%) [1, 6]: 54%
- Population Mitotic Cells (%) [1, 6]: 50%
- Population Normal (%) [1, 6]: 93%
- Population Pyknosed Nuclei (%) [1, 6]: 20%
- Population Tubulin-Different-Phenotype (%) [1, 6]: 96%
- Total Cell Count [1, 6]: 196
- Population Apoptotic (%) [1, 7]: 46%
- Population Fragmented Nuclei (%) [1, 7]: 8%
- Population Healthy Nuclei (%) [1, 7]: 72%
- Population Hoechst High Intensity Objects (%) [1, 7]: 11%
- Population Membrane Permeable-Phenotype (%) [1, 7]: 18%
- Population Mitochondria Different-Phenotype (%) [1, 7]: 52%
- Population Mitotic Cells (%) [1, 7]: 53%
- Population Normal (%) [1, 7]: 88%
- Population Pyknosed Nuclei (%) [1, 7]: 18%
- Population Tubulin-Different-Phenotype (%) [1, 7]: 98%
- Total Cell Count [1, 7]: 111
- Population Apoptotic (%) [1, 8]: 25%
- Population Fragmented Nuclei (%) [1, 8]: 6%
- Population Healthy Nuclei (%) [1, 8]: 84%
- Population Hoechst High Intensity Objects (%) [1, 8]: 2%
- Population Membrane Permeable-Phenotype (%) [1, 8]: 12%
- Population Mitochondria Different-Phenotype (%) [1, 8]: 28%
- Population Mitotic Cells (%) [1, 8]: 75%
- Population Normal (%) [1, 8]: 97%
- Population Pyknosed Nuclei (%) [1, 8]: 9%
- Population Tubulin-Different-Phenotype (%) [1, 8]: 13%
- Total Cell Count [1, 8]: 218
- Population Apoptotic (%) [1, 9]: 44%
- Population Fragmented Nuclei (%) [1, 9]: 13%
- Population Healthy Nuclei (%) [1, 9]: 79%
- Population Hoechst High Intensity Objects (%) [1, 9]: 13%
- Population Membrane Permeable-Phenotype (%) [1, 9]: 14%
- Population Mitochondria Different-Phenotype (%) [1, 9]: 26%
- Population Mitotic Cells (%) [1, 9]: 55%
- Population Normal (%) [1, 9]: 86%
- Population Pyknosed Nuclei (%) [1, 9]: 7%
- Population Tubulin-Different-Phenotype (%) [1, 9]: 35%
- Total Cell Count [1, 9]: 126
- Population Apoptotic (%) [1, 10]: 75%
- Population Fragmented Nuclei (%) [1, 10]: 17%
- Population Healthy Nuclei (%) [1, 10]: 50%
- Population Hoechst High Intensity Objects (%) [1, 10]: 18%
- Population Membrane Permeable-Phenotype (%) [1, 10]: 33%
- Population Mitochondria Different-Phenotype (%) [1, 10]: 91%
- Population Mitotic Cells (%) [1, 10]: 24%
- Population Normal (%) [1, 10]: 81%
- Population Pyknosed Nuclei (%) [1, 10]: 31%
- Population Tubulin-Different-Phenotype (%) [1, 10]: 94%
- Total Cell Count [1, 10]: 227
- Population Apoptotic (%) [1, 11]: 64%
- Population Fragmented Nuclei (%) [1, 11]: 15%
- Population Healthy Nuclei (%) [1, 11]: 59%
- Population Hoechst High Intensity Objects (%) [1, 11]: 17%
- Population Membrane Permeable-Phenotype (%) [1, 11]: 30%
- Population Mitochondria Different-Phenotype (%) [1, 11]: 87%
- Population Mitotic Cells (%) [1, 11]: 35%
- Population Normal (%) [1, 11]: 82%
- Population Pyknosed Nuclei (%) [1, 11]: 25%
- Population Tubulin-Different-Phenotype (%) [1, 11]: 97%
- Total Cell Count [1, 11]: 141
- Growth Rate ([2]; 0 h, replicate number 2, timepoint 0 hours): 0
- Growth Rate [2, 12]: 0
- Growth Rate [2, 13]: 0
- Growth Rate [2, 14]: 0
- Growth Rate [2, 15]: 0
- Growth Rate ([3]; 0 h, replicate number 1, timepoint 0 hours): 1
- Growth Rate [3, 12]: 0
- Growth Rate ([3]; 6 h, replicate number 2, timepoint 6 hours): 1
- Growth Rate [3, 13]: 0
- Growth Rate [3, 14]: 0
- Growth Rate [3, 15]: 0
